Assay results collected from several papers.
Each line is one published result; the experiments were not run side by side.
Cell line: RAW264.7

COc1ccc2c(c1)c(CC(=O)O)c(C)n2C(=O)c1ccc(Cl)cc1
IC50 (NO release, inhibitor, Griess; 24 h, LPS-stimulated): 26.5 µM

C[C@]12C=CC(=O)C=C1CC[C@@H]1[C@@H]2[C@@H](O)C[C@@]2(C)[C@H]1CC[C@]2(O)C(=O)CO
IC50 (NO release, inhibitor, Griess; 24 h, LPS-stimulated): 0.2 µg/mL

COc1ccc(C[C@H](N)C(=O)N[C@H]2[C@@H](O)[C@H](n3cnc4c(N(C)C)ncnc43)O[C@@H]2CO)cc1
IC50 (cell growth or viability, resazurin; 72 h): 1.54 µM

[H]/N=C(/NC)NCCC[C@H](N)C(=O)O
inhibition (NO release, inhibitor, Griess; 250 µg/mL, 24 h, LPS-stimulated): 97.1%

C[C@@H]1C[C@H]2[C@@H]3CCC4=CC(=O)C=C[C@]4(C)[C@@]3(F)[C@@H](O)C[C@]2(C)[C@@]1(O)C(=O)CO
IC50 (NO release, inhibitor, Griess; LPS-stimulated): 13.1 µM

CCOc1ccc(Nc2c3c(nc4ccccc24)CCC3)cc1
IC50 (cell growth or viability, resazurin; 72 h): 38.4 µM

C=C1CC[C@@H]2[C@](C)(CO)[C@H](O)CC[C@@]2(C)[C@@H]1C/C=C1/C(=O)OC[C@H]1O
IC50 (NO release, inhibitor, Griess; 24 h, LPS-stimulated): 48.6 µM

[H]/N=C(/NC)NCCC[C@H](N)C(=O)O
IC50 (NO release, inhibitor, Griess; LPS-stimulated): 21.8 µM
